A short description of data set [1]: Cytotoxicity against mouse RAW264.7 cells at 50 uM after 72 hrs by MTT assay. It is filed as cell-based. The conditions noted are these: read-out: INH. The essentials:
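RAW 264.7 cells were exposed to compounds for 72 h. Viability was scored by cellular MTT conversion to formazan.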
Background: Formazan colour is commonly taken as a measure of viable cells.

Data set [2] relates to Mycobacterium tuberculosis. In words: Antimycobacterial activity against Mycobacterium tuberculosis H37Rv after 7 days by MABA assay. It is filed as functional. The settings on record: 168 h. The essentials:
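M. tuberculosis H37Rv in 7H9-S medium with OADC, adjusted to McFarland No. 1 and diluted 1:20 for inoculum. Drugs were diluted in 7H9-S at four-fold the highest final concentration, then serially two-fold diluted in plates alongside drug-free growth and sterile controls. Alamar blue microplate read-out.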
In general terms: Resazurin is reduced to fluorescent resorufin, in cell work by metabolically active cells.

In another data set the test system is Staphylococcus aureus. As to the kind of experiment: Inhibition of Staphylococcus aureus GyrB.
A further data set concerns Escherichia coli. In words: Inhibition of Escherichia coli DNA gyrase.
In another data set the target is DNA gyrase subunit B (Mycobacterium smegmatis, UniProt P0C559). In words: Inhibition of Mycobacterium smegmatis GyrB ATPase activity expressed in Escherichia coli BL21 (DE3) after 2 hrs. Also on record: species or system Mycolicibacterium smegmatis.
Chain of DNA gyrase subunit B (P0C559 whole entry): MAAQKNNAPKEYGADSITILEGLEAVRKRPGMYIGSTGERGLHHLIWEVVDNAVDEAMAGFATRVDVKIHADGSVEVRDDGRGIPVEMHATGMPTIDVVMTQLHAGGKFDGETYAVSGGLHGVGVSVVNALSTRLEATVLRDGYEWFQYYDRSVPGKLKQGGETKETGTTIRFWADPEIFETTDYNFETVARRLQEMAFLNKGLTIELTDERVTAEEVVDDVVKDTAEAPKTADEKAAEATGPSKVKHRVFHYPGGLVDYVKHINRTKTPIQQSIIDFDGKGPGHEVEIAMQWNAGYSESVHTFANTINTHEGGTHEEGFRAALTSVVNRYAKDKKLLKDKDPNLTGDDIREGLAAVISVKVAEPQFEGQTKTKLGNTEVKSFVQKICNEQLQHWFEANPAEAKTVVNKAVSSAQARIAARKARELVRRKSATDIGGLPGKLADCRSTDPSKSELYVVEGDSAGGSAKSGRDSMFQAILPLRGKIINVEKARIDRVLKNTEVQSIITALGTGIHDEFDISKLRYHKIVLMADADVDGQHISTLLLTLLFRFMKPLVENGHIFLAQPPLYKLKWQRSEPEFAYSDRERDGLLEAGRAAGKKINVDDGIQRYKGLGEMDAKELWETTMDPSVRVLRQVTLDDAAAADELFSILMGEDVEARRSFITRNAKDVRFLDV
Data set [3] concerns the target DNA gyrase subunit A/DNA gyrase subunit B (Mycobacterium tuberculosis (strain ATCC 25618 / H37Rv), UniProt P9WG45+P9WG47). As to the kind of experiment: Inhibition of Mycobacterium tuberculosis DNA gyrase super coiling activity of relaxed pBR322 using ethidium bromide staining by agarose gel electrophoresis.

≈ marks a conversion by molar mass, not a printed value. Calls of active or inactive are those of the source. No cut-off for these calls is given here.

Chain of DNA gyrase subunit A/DNA gyrase subunit B (P9WG45 whole entry): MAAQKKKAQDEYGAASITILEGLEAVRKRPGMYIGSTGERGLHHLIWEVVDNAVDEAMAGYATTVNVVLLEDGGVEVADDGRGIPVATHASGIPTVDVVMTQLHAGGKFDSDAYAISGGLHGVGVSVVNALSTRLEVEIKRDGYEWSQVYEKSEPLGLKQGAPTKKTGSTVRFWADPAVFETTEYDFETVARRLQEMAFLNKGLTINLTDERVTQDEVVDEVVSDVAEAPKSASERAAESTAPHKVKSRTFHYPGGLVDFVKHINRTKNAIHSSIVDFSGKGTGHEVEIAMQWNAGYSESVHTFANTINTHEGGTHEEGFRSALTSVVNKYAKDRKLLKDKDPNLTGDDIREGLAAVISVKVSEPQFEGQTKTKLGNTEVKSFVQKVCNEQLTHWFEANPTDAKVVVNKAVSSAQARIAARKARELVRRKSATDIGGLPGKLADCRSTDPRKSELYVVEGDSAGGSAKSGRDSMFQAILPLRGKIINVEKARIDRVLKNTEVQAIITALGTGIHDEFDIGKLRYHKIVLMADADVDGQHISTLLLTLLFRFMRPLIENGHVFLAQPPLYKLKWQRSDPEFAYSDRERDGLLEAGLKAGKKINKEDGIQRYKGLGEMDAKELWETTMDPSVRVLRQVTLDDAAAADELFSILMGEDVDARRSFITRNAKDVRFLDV
Chain of DNA gyrase subunit A/DNA gyrase subunit B (P9WG47 whole entry): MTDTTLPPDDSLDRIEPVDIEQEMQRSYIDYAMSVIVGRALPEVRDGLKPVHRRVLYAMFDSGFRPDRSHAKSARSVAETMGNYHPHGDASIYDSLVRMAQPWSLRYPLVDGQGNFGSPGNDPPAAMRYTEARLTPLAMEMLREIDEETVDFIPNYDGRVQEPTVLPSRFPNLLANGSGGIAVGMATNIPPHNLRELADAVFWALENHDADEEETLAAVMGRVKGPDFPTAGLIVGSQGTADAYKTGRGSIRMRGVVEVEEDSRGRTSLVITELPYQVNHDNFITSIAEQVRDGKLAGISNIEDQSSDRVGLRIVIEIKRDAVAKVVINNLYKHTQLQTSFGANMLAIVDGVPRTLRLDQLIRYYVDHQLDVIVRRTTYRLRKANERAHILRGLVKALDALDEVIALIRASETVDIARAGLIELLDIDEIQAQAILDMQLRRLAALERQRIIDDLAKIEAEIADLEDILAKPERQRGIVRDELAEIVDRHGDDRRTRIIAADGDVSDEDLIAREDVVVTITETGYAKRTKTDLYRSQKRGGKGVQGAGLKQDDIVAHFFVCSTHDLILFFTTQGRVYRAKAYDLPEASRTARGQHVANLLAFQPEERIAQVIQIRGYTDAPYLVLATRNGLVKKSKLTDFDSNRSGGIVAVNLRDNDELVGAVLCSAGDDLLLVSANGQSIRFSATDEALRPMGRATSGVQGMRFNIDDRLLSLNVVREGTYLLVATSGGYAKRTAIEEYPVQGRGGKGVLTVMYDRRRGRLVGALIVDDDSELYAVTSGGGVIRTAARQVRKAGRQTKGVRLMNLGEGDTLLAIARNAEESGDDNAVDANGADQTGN

As to `CCOC(=O)c1sc(-c2ccccc2)nc1N1CCC(NCc2ccccc2)CC1`, the cytotoxicity at 72 h, 50 µM in data set [1] came out at 11.7%. This compound also registered a minimal inhibitory concentration (MIC) in data set [2] of 119 µM (≈ 50 µg/mL).

As to `CO[C@@H]1[C@@H](OC(N)=O)[C@@H](O)[C@H](Oc2ccc3c(O)c(NC(=O)c4ccc(O)c(CC=C(C)C)c4)c(=O)oc3c2C)OC1(C)C` [NOVOBIOCIN], the inhibition result with Staphylococcus aureus and in the data set with Escherichia coli was “inactive” throughout. In addition, the minimum inhibitory concentration (MIC) in data set [2] is > 200 µM.

For the compound `CCOC(=O)c1sc(-c2ccccc2)nc1N1CCC(NCc2ccc(C(F)(F)F)cc2)CC1`, the cytotoxicity at 72 h, 50 µM in data set [1] stood at 22.7%. Further, the lowest concentration to inhibit growth in data set [2] (MIC) was 102 µM (≈ 50 µg/mL).

In the case of `CCOC(=O)c1sc(-c2ccccc2)nc1N1CCC(NCc2ccc(OC)cc2)CC1`, in data set [1], the cytotoxicity at 72 h, 50 µM was 8.4%. In addition, the MIC in data set [2] is > 111 µM.

As for `CCOC(=O)c1sc(-c2ccccc2)nc1N1CCC(NCc2cccc(C(F)(F)F)c2)CC1`, the cytotoxicity at 72 h, 50 µM in data set [1] amounted to 28.1%. Also, the inhibition entry in the data set on Staphylococcus aureus is “inactive”. The same compound had an IC50 at DNA gyrase subunit B of 26.9 µM. The same compound had an MIC in data set [2] of 102 µM (≈ 50 µg/mL).

As for `CCOC(=O)c1sc(-c2ccncc2)nc1N1CCC(NCc2ccc(OCc3ccccc3)cc2)CC1`, the cytotoxicity at 72 h, 50 µM in data set [1] turned out to be 8.04%. In data set [2], this compound came in with a minimal inhibitory concentration (MIC) of 47.3 µM (≈ 25 µg/mL).

On to `CCOC(=O)c1sc(-c2ccncc2)nc1N1CCC(NCc2ccc(OC)cc2)CC1`, for which, in data set [1], the cytotoxicity at 72 h, 50 µM came out at 16.1%. In data set [2], it took 110 µM (≈ 50 µg/mL) to inhibit growth (MIC).

In the case of `CCOC(=O)c1sc(-c2ccccc2)nc1N1CCC(NCc2ccc(Cl)c(Cl)c2)CC1`, the cytotoxicity at 72 h, 50 µM in data set [1] came out at 18.1%. The MIC in data set [2] was > 102 µM.

Regarding `CCOC(=O)c1sc(-c2ccccn2)nc1N1CCC(NCc2ccc(Cl)cc2Cl)CC1`, the cytotoxicity at 72 h, 50 µM in data set [1] turned out to be 18.6%. Besides, 50.9 µM (≈ 25 µg/mL) was the least that counted as inhibitory in data set [2] (MIC).

With `CCOC(=O)c1sc(-c2ccccc2)nc1N1CCC(NCc2ccc(Cl)cc2Cl)CC1`, the cytotoxicity at 72 h, 50 µM in data set [1] was 9.43%. In data set [2], this compound had an MIC of 51 µM (≈ 25 µg/mL).

Consider `CCOC(=O)c1sc(-c2ccccn2)nc1N1CCC(NCc2ccc(Cl)c(Cl)c2)CC1`, for which, in data set [1], the cytotoxicity at 72 h, 50 µM amounted to 30.1%. In addition, in data set [2], the MIC is > 102 µM.

`CCOC(=O)c1sc(-c2ccncc2)nc1N1CCC(NCc2cccc(C(F)(F)F)c2)CC1`: in data set [1], the cytotoxicity at 72 h, 50 µM worked out at 14.3%. This compound showed an MIC in data set [2] of 51 µM (≈ 25 µg/mL).

`CCOC(=O)c1sc(-c2ccncc2)nc1N1CCC(NCc2ccc(F)cc2)CC1`: the cytotoxicity at 72 h, 50 µM in data set [1] came out at 17.4%. In data set [2], the MIC is 56.8 µM (≈ 25 µg/mL).

`CCOC(=O)c1sc(-c2ccccn2)nc1N1CCC(NCc2ccc(F)cc2)CC1`: the cytotoxicity at 72 h, 50 µM in data set [1] was 12.6%. In data set [2], this compound returned an MIC of 28.4 µM (≈ 12.5 µg/mL).

As for `CCOC(=O)c1sc(-c2ccccn2)nc1N1CCC(NCc2cccc(C(F)(F)F)c2)CC1`, the cytotoxicity at 72 h, 50 µM in data set [1] was found to be 19.2%. Further, in the data set with Staphylococcus aureus, the inhibition entry was “inactive”. On DNA gyrase subunit B, this compound displayed an IC50 of 29.1 µM. Moreover, it took 25.5 µM (≈ 12.5 µg/mL) to inhibit growth in data set [2] (MIC).

On to `CCOC(=O)c1sc(-c2ccncc2)nc1N1CCC(NCc2ccc(C(F)(F)F)cc2)CC1`, for which, in data set [1], the cytotoxicity at 72 h, 50 µM worked out at 18.1%. Also, the MIC in data set [2] turned out to be 102 µM (≈ 50 µg/mL).

For `CCOC(=O)c1sc(-c2ccccn2)nc1N1CCC(NCc2ccc(OC)cc2)CC1`, in data set [1], the cytotoxicity at 72 h, 50 µM turned out to be 4.62%. This compound came in with an MIC in data set [2] of 55.2 µM (≈ 25 µg/mL).

Turning to `CCOC(=O)c1sc(-c2ccncc2)nc1N1CCC(NCc2ccc(Cl)c(Cl)c2)CC1`, the cytotoxicity at 72 h, 50 µM in data set [1] turned out to be 32.2%. In data set [2], this compound yielded an MIC of 102 µM (≈ 50 µg/mL).

With `CCOC(=O)c1sc(-c2ccccc2)nc1N1CCC(NCc2ccc(F)cc2)CC1`, in data set [1], the cytotoxicity at 72 h, 50 µM came to 6.23%. Further, the inhibition result with Staphylococcus aureus and in the data set on Escherichia coli was “inactive” throughout. Further, the IC50 against DNA gyrase subunit B was determined as 24 µM; in data set [3], 27.1 µM. This compound also had an MIC in data set [2] of 28.4 µM (≈ 12.5 µg/mL).

In the case of `CCOC(=O)c1sc(-c2ccccn2)nc1N1CCC(NCc2ccccc2)CC1`, the cytotoxicity at 72 h, 50 µM in data set [1] turned out to be 14.6%. For the same compound, the MIC in data set [2] came out at 59.2 µM (≈ 25 µg/mL).

Consider `CCOC(=O)c1sc(-c2ccccn2)nc1N1CCC(NCc2ccc(C(F)(F)F)cc2)CC1`, for which, in data set [1], the cytotoxicity at 72 h, 50 µM worked out at 14.6%. Also, it took 51 µM (≈ 25 µg/mL) to inhibit growth in data set [2] (MIC).

With `CCOC(=O)c1sc(-c2ccccn2)nc1N1CCC(NCc2ccc(OCc3ccccc3)cc2)CC1`, in data set [1], the cytotoxicity at 72 h, 50 µM amounted to 12.8%. In addition, the lowest concentration to inhibit growth in data set [2] (MIC) was 47.3 µM (≈ 25 µg/mL).

With `CCOC(=O)c1sc(-c2ccncc2)nc1N1CCC(NCc2ccccc2)CC1`, the cytotoxicity at 72 h, 50 µM in data set [1] is 10.8%. Besides, in data set [2], inhibition of growth (MIC) required 59.2 µM (≈ 25 µg/mL).

In the case of `CCOC(=O)c1sc(-c2ccncc2)nc1N1CCC(NCc2ccc(Cl)cc2Cl)CC1`, in data set [1], the cytotoxicity at 72 h, 50 µM was 18.4%. Besides, in the data set on Staphylococcus aureus, the inhibition result is “inactive”. This compound registered an IC50 against DNA gyrase subunit B of 27.1 µM. The same compound returned an MIC in data set [2] of 25.4 µM (≈ 12.5 µg/mL).

As for `CCOC(=O)c1sc(-c2ccccc2)nc1N1CCC(NCc2ccc(OCc3ccccc3)cc2)CC1`, the cytotoxicity at 72 h, 50 µM in data set [1] is 18.4%. This compound displayed an MIC in data set [2] of 47.4 µM (≈ 25 µg/mL).

For orientation: MIC means the least concentration at which growth counts as inhibited. A higher MIC goes with a need for much substance. As usually defined, the IC50 is the concentration that gives 50% inhibition. Read a high IC50 as a need for much substance.

Values taken from ChEMBL document CHEMBL3085688, “Thiazole-aminopiperidine hybrid analogues: design and synthesis of novel Mycobacterium tuberculosis GyrB inhibitors” (Eur J Med Chem, 2013).
